Compound activity from PubChem BioAssay.
A selection: hits, their analogues and other compounds. The true share with any hit is near 2%.
Myeloid diff MLP = induction of myeloid progenitor differentiation, primary screen, cell-based, flow cytometry, MLPCN library; ER-HoxA9 myeloid progenitors, lysozyme-GFP differentiation; 360,000 tested, 1% active; calls only at 10 µM;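 active = normalized GFP-positive differentiation at or above the plate's own cutoff, the solvent-only control mean plus 3 SD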;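 note: cells exposed to compound for four days before flow analysis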
NR2E3 ag-1 = NR2E3 agonists in two-hybrid cells, primary screen, cell-based, luminescence, CHO-S, Gal4-NCOR/VP16-NR2E3; luciferase; 360,000 tested, 0.35% active; Photoreceptor-specific nuclear receptor (Homo sapiens), Q9Y5X4; inhibition of corepressor binding, % at 3.98 µM;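 active = inhibition above the mean of all tested compounds plus 3 SD, cut at about 70% in these data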;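 note: 0% = DMSO with NR2E3 transfected cells and 100% = cells lacking NR2E3 construct; higher means lower luciferase signal from less NR2E3 corepressor binding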
Target sequence (Q9Y5X4 whole entry, looked up, the tested form may be a part): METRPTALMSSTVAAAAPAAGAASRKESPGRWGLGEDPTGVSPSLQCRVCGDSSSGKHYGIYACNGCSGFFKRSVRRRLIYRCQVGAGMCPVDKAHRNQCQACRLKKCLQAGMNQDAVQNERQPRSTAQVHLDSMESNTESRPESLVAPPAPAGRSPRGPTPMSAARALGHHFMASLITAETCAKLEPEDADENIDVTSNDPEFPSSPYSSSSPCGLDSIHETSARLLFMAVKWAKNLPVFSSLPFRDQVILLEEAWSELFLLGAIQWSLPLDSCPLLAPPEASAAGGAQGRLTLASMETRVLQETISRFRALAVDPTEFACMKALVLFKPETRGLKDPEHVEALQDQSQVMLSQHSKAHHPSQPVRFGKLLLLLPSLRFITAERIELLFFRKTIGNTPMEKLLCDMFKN
T cell HTS = modulators of CD8 T cell-vesicle binding, primary screen, mouse 2C CD8+ T cells, flow cytometry; 2C CD8+ T cell-vesicle binding; active compounds read low; response (vesicle binding), % at 7 µM; 330,000 tested, 0.068% active; AID 2052, 2009;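 active = response, share of CD8 T cells binding vesicles, and their 90th percentile fluorescence all below set limits, cut at about 80% in these data, passing the limit was not always enough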;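 note: values below 100% mean blocked vesicle binding to the CD8+ T cells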
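Test system: purified 2C TCR transgenic mouse naive CD8+ T cells. Probe or stimulus: QL9-peptide-loaded Drosophila micro-vesicles bearing Ld, ICAM-1 and B7-1. Incubation: binding step 1.5 h, 37 °C, antibody labelling 20 min, ice. Measured by: flow cytometry of vesicle-bound cells.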
FXN GAA850 act = FXN promoter activators, primary screen, cell-based, luciferase luminescence, HEK293 lucGAA850 | HEK293 lucGAA850 FXN promoter luciferase reporter, 24 h; percent of 10 µM SAHA response | activation, % at 6 µM | 360,000 tested, 0.56% active | AID 540364, 2011;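 active = activation above the average of all compounds screened plus 3 SD, cutoff fixed separately per campaign, cut at about 7.5% in these data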;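 note: 0% = DMSO wells and 100% = 10 µM SAHA wells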
NR2E3 ag-2 = inhibitors of NR2E3-RetCOR corepressor binding, primary screen, NR2E3 agonist project, biochemical, TR-FRET, GST-NR2E3, biotin-RetCOR; inhibition of corepressor binding, % at 4.78 µM; 1536-well; 320,000 tested, 0.12% active;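 active = percent inhibition above the cutoff of mean plus 3 SD of all tested compounds, set per screening campaign, cut at about 20% in these data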;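 note: 0% = DMSO wells and 100% = biotin wells as full block of FRET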
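Test system: GST-NR2E3 and biotin-RetCOR proteins | Quantity: 1.35 nM GST-tagged NR2E3 final | Medium: Tris pH 7.5 | Also added: 7 nM biotin-RetCOR | Dosing: Compound at 4.8 µM, single dose | Timing: 5 h at 4 °C | Detection: Time-resolved FRET | Read-out basis: Percent inhibition | Benchmarks: Biotin wells as high control, 0.6% DMSO wells as low control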
NR2E3 ag confirm = NR2E3 agonist confirmation in cells, cell-based, luminescence, CHO-S two-hybrid | shares compounds with NR2E3 ag-1 | 2,300 tested, 51% active | inhibition, % at 3.98 µM | CHO-S mammalian two-hybrid NR2E3-NCOR, luciferase luminescence;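 active = average inhibition above a cutoff equal to the mean inhibition of all tested compounds plus one SD, cut at about 70% in these data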;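 note: 0% = DMSO in NR2E3 cells and 100% = DMSO in cells lacking NR2E3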
GAL4-VP16 luc = GAL4-VP16 reporter modulators, confirmation, counter-screen for NR2E3 agonist project, cell-based, luminescence, CHO-S, high throughput. shares compounds with NR2E3 ag-1. CHO-S GAL4-VP16 luciferase reporter. inhibition, % at 3.98 µM. 2,300 tested, 29% active;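 active = mean inhibition above a cutoff equal to the average over all tested compounds plus one standard deviation, cut at about 70% in these data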;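 note: luciferase from a UAS reporter driven by GAL4-VP16 transactivation; 0% = DMSO with VP16-transfected cells and 100% = DMSO with cells lacking VP16; higher means less reporter light so more repression of VP16 activity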
The depositor's hits bear a star.

Screening CCn1c(SCC(=O)N(C)C)nc2cc(S(=O)(=O)N3CCCCC3)ccc21 returned Myeloid diff MLP inactive, NR2E3 ag-1 -40, T cell HTS 90, FXN GAA850 act 1 and NR2E3 ag-2 -1.
`O=c1c(=NNc2ccccc2Cl)c(=O)c2ccccc12` gave Myeloid diff MLP inactive, NR2E3 ag-1 -24 and FXN GAA850 act -1.
C/C(=N\NC(=S)NCCc1ccccc1)c1ccc(C)cc1 was read as Myeloid diff MLP inactive, NR2E3 ag-1 70, T cell HTS 268, FXN GAA850 act 1, NR2E3 ag-2 2, NR2E3 ag confirm 1 and GAL4-VP16 luc -5.
For Cc1cccc(CSC(Nc2ccc(F)cc2)=C(C#N)C#N)c1 the results were Myeloid diff MLP inactive, NR2E3 ag-1 97*, T cell HTS 233, FXN GAA850 act -5, NR2E3 ag-2 0, NR2E3 ag confirm 98* and GAL4-VP16 luc 93*.
COc1ccc(CCN2CC(C(=O)N(C)Cc3cccnc3)CC2=O)cc1OC (configuration not stated) was read as Myeloid diff MLP inactive, NR2E3 ag-1 3, T cell HTS 467, FXN GAA850 act -1 and NR2E3 ag-2 4.
`Cc1ccccc1CN1CCN(C(C)C(=O)NNC(=O)c2ccc(F)cc2)CC1` (configuration not stated) gave Myeloid diff MLP inactive, NR2E3 ag-1 4, T cell HTS 281, FXN GAA850 act 1 and NR2E3 ag-2 -1.
For COCCCN1CC(=O)N2C(c3cccc(OC)c3OC)c3[nH]c4ccccc4c3C[C@H]2C1=O (some centres not stated) the results were Myeloid diff MLP inactive, NR2E3 ag-1 -17, T cell HTS 238, FXN GAA850 act 3 and NR2E3 ag-2 -3.
For Cc1ccc(N=c2c([N+](=O)[O-])nn(-c3ccc4c(c3)OCCO4)n2O)cc1F the results were Myeloid diff MLP inactive, NR2E3 ag-1 82*, T cell HTS 216, FXN GAA850 act -11, NR2E3 ag-2 1, NR2E3 ag confirm 63 and GAL4-VP16 luc 49.
CC(=O)O[C@H]1C[C@@]2(C)[C@@H](C[C@@H](O)[C@H]3[C@@]4(C)CC[C@@H](O)[C@@H](C)[C@@H]4CC[C@@]32C)/C1=C(\CCC=C(C)C)C(=O)O was read as Myeloid diff MLP inactive, NR2E3 ag-1 -2, T cell HTS 535, FXN GAA850 act 1 and NR2E3 ag-2 7.
Cc1nc2ccccc2c(N)c1C(=O)/C=C/c1ccccc1 was read as Myeloid diff MLP inactive, NR2E3 ag-1 51, T cell HTS 442, FXN GAA850 act -4, NR2E3 ag-2 0, NR2E3 ag confirm -3 and GAL4-VP16 luc 17.
Screening CC[C@H](CO)Oc1cc(NCc2ccc(Cl)c(Cl)c2)c2ncn(C(C)C)c2c1 returned Myeloid diff MLP inactive, NR2E3 ag-1 16, T cell HTS inactive and FXN GAA850 act 3.
CC1C(=O)N2CCCc3cc(S(=O)(=O)NCc4ccccc4Cl)cc1c32 (configuration not stated) was read as Myeloid diff MLP inactive, NR2E3 ag-1 -12, T cell HTS 430, FXN GAA850 act 1 and NR2E3 ag-2 2.
O=C(NC(Nc1nc2ccc([N+](=O)[O-])cc2s1)(C(F)(F)F)C(F)(F)F)c1ccccc1Cl was read as Myeloid diff MLP inconclusive, NR2E3 ag-1 98*, T cell HTS 148, FXN GAA850 act -13, NR2E3 ag-2 6, NR2E3 ag confirm 97* and GAL4-VP16 luc 90*.
`CCN(CC)S(=O)(=O)c1ccc(S(=O)(=O)Nc2c(C)nn(C)c2C)cc1` gave Myeloid diff MLP inactive, NR2E3 ag-1 53, T cell HTS 242, FXN GAA850 act -1, NR2E3 ag-2 1, NR2E3 ag confirm 43 and GAL4-VP16 luc 53.
O=C(NCCN1CCC(n2c(=O)[nH]c3ccccc32)CC1)c1ccc(F)cc1Cl was read as Myeloid diff MLP inactive and NR2E3 ag-1 -19.
Cc1ccc(-c2csc3ncnc(Sc4nnc(CN5CCCCCC5=O)o4)c23)cc1 was read as Myeloid diff MLP inconclusive, NR2E3 ag-1 69, T cell HTS 413, FXN GAA850 act -5, NR2E3 ag-2 2, NR2E3 ag confirm -15 and GAL4-VP16 luc 15.
For Cc1cccc(NS(=O)(=O)c2cccc(C(=O)NCCCN3CCOCC3)c2)c1 the results were Myeloid diff MLP inactive, NR2E3 ag-1 6, T cell HTS 193, FXN GAA850 act -1 and NR2E3 ag-2 -3.
Screening CC(=O)Nc1ccc(Oc2nc(-c3cccnc3)nc3sc4c(c23)CCCC4)cc1 returned Myeloid diff MLP inactive, NR2E3 ag-1 -23, T cell HTS 637, FXN GAA850 act 0 and NR2E3 ag-2 4.
For N=C1SC(c2ccccc2)C(=O)N1c1ncc(Cc2ccccc2Cl)s1 (configuration not stated) the results were Myeloid diff MLP inactive, NR2E3 ag-1 58, T cell HTS 175, FXN GAA850 act 1, NR2E3 ag-2 -1, NR2E3 ag confirm 59 and GAL4-VP16 luc 20.
Nc1ccc2c(c1)N1CCN=C1S2 was read as Myeloid diff MLP inactive, NR2E3 ag-1 -10, T cell HTS 201, FXN GAA850 act -1 and NR2E3 ag-2 -1.
Screening Cc1ccc(C2C(C(=O)c3cc4ccccc4o3)=C(O)C(=O)N2CCN2CCOCC2)o1 (configuration not stated) returned Myeloid diff MLP inactive, NR2E3 ag-1 -7, T cell HTS 431, FXN GAA850 act 0 and NR2E3 ag-2 13.
For Cc1cccc(NC(=S)NC2CCCC2)c1 the results were Myeloid diff MLP inactive, NR2E3 ag-1 -13, T cell HTS 261, FXN GAA850 act 1 and NR2E3 ag-2 1.
For CCCNC(=O)C1(C)CCCN(Cc2cc(-c3ccccc3)n(C)n2)C1 (configuration not stated) the results were Myeloid diff MLP inactive, NR2E3 ag-1 -15 and FXN GAA850 act -3.
Screening COc1ccccc1NC(=O)CN1CCN(c2ccccc2F)CC1 returned Myeloid diff MLP inactive, NR2E3 ag-1 -10, T cell HTS 358, FXN GAA850 act 2 and NR2E3 ag-2 2.
Screening O=C(Cc1c(F)cccc1Cl)NCCc1c[nH]c2ccccc12 returned Myeloid diff MLP inactive, NR2E3 ag-1 -6, T cell HTS 197, FXN GAA850 act 1 and NR2E3 ag-2 7.
Screening CCOCCCNCC(=O)NC1(C)C2CCC(C2)C1(C)C (configuration not stated) returned Myeloid diff MLP inactive, NR2E3 ag-1 -7, T cell HTS 122, FXN GAA850 act 2 and NR2E3 ag-2 -3.
